Source: PubChem BioAssay
b-catenin transl = beta-catenin nuclear translocation modulation. HeLa beta-catenin nuclear translocation, immunofluorescence imaging. nuclear translocation activity, % at 5 µM. 190,000 compounds, 0.3% hits;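 active means nuclear translocation activity above 50% at 5 µM, with a well cell count of 50 or more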;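 further: per-cell ratio of nuclear to cytoplasmic median beta-catenin stain intensity; plate controls were DMSO negative control for no effect and GSK-3 inhibitor IX positive control for full effect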
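System: Human HeLa cells, endogenous beta-catenin | Compound dosing: 5 µM primary, 0.02–20 µM confirmation | Timing: 24 h compound exposure at 37°C, 5% CO2 | Measured by: Fluorescence imaging of beta-catenin antibody stain plus DAPI | Read-out basis: % activation of per-cell nuclear versus cytoplasmic median beta-catenin signal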
L major viab = Leishmania major promastigote growth inhibition. 200,000 compounds, 9% hits. inhibition, % at 10 µM. Leishmania major promastigotes, resazurin fluorescence viability. AID 1063; in the data active means inhibition above about 50%;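 further: promastigotes grown with compound for 44 hours at 28 °C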
Dynein cargo inh = dynein cargo transport inhibition | 220,000 compounds, 0.47% hits | z-score, hits read low | AID 1381 | 3617.4 mouse cells, GR-EGFP nuclear translocation imaging; test concentration mostly 20 µM; stimulated with dexamethasone, 1 µM; stronger effect = lower value;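 active means plate z-score of nuclear minus cytoplasmic receptor signal below a set negative limit, without overly bright fluorescence or cell loss, cut at about -3.5 in these data, passing the limit was not always enough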;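 further: z-score of nuclear minus cytoplasmic ring GR-EGFP intensity difference per well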
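medium = tetracycline-free induction medium containing charcoal-stripped FBS | probe or stimulus = dexamethasone, 1.0 µM final | timing = 48 h induction, then 1 h compound, then 30 min agonist, 37 °C | detection = automated 10x imaging of fixed Hoechst-stained cells | read-out basis = nuclear versus cytoplasmic GR-EGFP signal, averaged per well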
MT stabilize HCS = microtubule stabilizers in HeLa cells. HeLa tubulin immunostaining HCS, 24 h; share of cells brighter than vehicle mean+2SD. % tubulin-high responders, % at 10 µM. 200,000 compounds, 0.83% hits. AID 2205;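 active means plate Z-score above 3 for both tubulin-high and condensed-nucleus cell shares, with cell loss under 80%, at 10 µM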;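 further: anti alpha tubulin signal scored within the nucleus-defined area of each cell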
CHOP inhibitor = blocks CHOP induction under ER stress; CHO-K1 CHOP-promoter luciferase, tunicamycin-induced, 15-18 h; 220,000 compounds, 3.8% hits; inhibition, % at 10 µM;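 active means compounds that reduced the stress-induced luciferase reporter signal by more than about 70% of percent inhibition, limit read from the data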;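 further: 0% = tunicamycin plus vehicle and 100% = wells without tunicamycin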
Autophagy mod = alters autophagy in cells; MEF GFP-LC3 puncta imaging; test concentration mostly 10 µM; calls only at 10 µM (by protocol); 190,000 compounds, 0.98% hits;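 active means percentage of spot-positive cells more than 3 SD above its plate mean, without a fluorescence outlier flag or 80% toxicity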;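 further: spot-positive cell cutoff set from DMSO-treated cells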
Starred values were filed as active, the others as inactive; i = inactive; · = not tested or not shown; + = active, no number. Sampled rows, rich in hits. Any-hit rate of the full collection: about 12%.

SMILES	b-catenin transl	L major viab	Dynein cargo inh	MT stabilize HCS	CHOP inhibitor	Autophagy mod
COc1ccc(OC)c(-c2csc(NC(=O)CSc3ccc([N+](=O)[O-])cc3)n2)c1	-2	85*	0.73	2	46	i
CCOc1ccccc1NC(=O)CN(c1cc(C)cc(C)c1)S(=O)(=O)c1c(C)noc1C	-2	-2	-0.47	3	72*	i
Cn1cccc1Cc1nnc(SCC(=O)Nc2cccc(F)c2)n1CCc1ccccc1	-2	17	2.8	5	41	+
S=c1nc(-c2sccc2OCc2ccc(Cl)cc2Cl)[nH][nH]1	0	-4	0.65	6	-1	i
COc1ccc(CCNC(=O)Nc2ccccc2[N+](=O)[O-])cc1	0	-2	-0.022	3	-30	i
Nc1cc(C(F)(F)F)cc2c1SCC(=O)N2	2	4	-0.11	6	-17	i
CCOC(=O)C1(Cc2cccc(OC)c2)CCN(Cc2cccnc2)CC1	0	55*	0.26	2	33	i
CCOC(=O)c1sc(/S(C)=N\S(=O)(=O)c2cccc(Cl)c2)c2c1CCC=C2 (stereo not given)	-1	·	-0.13	·	24	·
C=CCNC(=O)/C(C#N)=C/c1ccc(SC)cc1	5	17	0.82	4	1	i
CCOP(=O)(c1ccccc1)c1nc(-c2ccccc2C)oc1NCc1ccccc1 (stereo not given)	4	·	0.62	·	42	·
CN(c1ccccc1)c1cc(=O)[nH]c(=O)[nH]1	-1	-9	-0.083	6	9	i
Cc1ccc(/C=C/C2=NN(Cc3ccccc3)C(=O)CC2)cc1	-2	-3	-0.13	1	11	i
Cc1ccc(Nc2c([N+](=O)[O-])cc(C(=O)N3CC(=O)Nc4ccccc43)cc2[N+](=O)[O-])c(C)c1	2	88*	-0.31	3	-10	i
Cc1sc2nc(CSc3ccccc3)nc(N3CCC(C(N)=O)CC3)c2c1C	-3	70*	2.9	2	19	i
COc1ccc(C2CCN(Cc3cccnc3)CC2O)cc1 (stereo not given)	-8	88*	3.1	7	8	i
Cn1c(C(=O)NCCCN2CCCCCC2)cc2c(=O)n(C)c3ccccc3c21	-1	67*	3.3	2	3	·
CCCOc1ccc(/C=C2\SC(=S)N(CC3CCCO3)C2=O)cc1 (stereo not given)	1	66*	0.72	5	15	i
NC(=O)CC(NC(=O)Cc1ccc(Br)cc1)c1ccc(N2CCN(c3ccc(F)cc3)CC2)c([N+](=O)[O-])c1 (stereo not given)	0	·	-0.51	·	85*	·
O=C(CNC(=O)c1ccco1)OCC(=O)c1ccc(Cl)cc1Cl	0	-20	-0.35	1	-4	i
CC(C)OP(=O)(OC(C)C)C(NC(=O)c1ccc(Br)cc1)c1ccccc1 (stereo not given)	22	14	0.32	10	2	i
CC(C)(C)C(=O)NC(=S)NNC(=O)c1ccc(Cl)cc1Cl	-2	-7	-0.84	3	92*	i
CN1CCN(CC(=O)Nc2cc(N(C)C)nc3ccccc23)CC1	1	23	-0.1	2	16	i
O=C(O)CC1S/C(=N/N=C/c2ccc(-c3ccccc3[N+](=O)[O-])o2)NC1=O (stereo not given)	2	100*	-0.34	1	26	i
CCOc1ccc(NCc2nc3ccccc3n2CCOc2ccccc2)cc1	5	72*	2.3	4	28	i
Cc1ccc(SCCOCCN2CCc3ccccc3C2)cc1	2	92*	-0.5	3	41	i
SMILES	b-catenin transl	L major viab	Dynein cargo inh	MT stabilize HCS	CHOP inhibitor	Autophagy mod
CC1=C(C(=O)OCCNC(=O)c2ccccc2O)C(c2ccccc2[N+](=O)[O-])C(C(=O)OCC2CCCO2)=C(C)N1 (stereo not given)	-4	93*	-0.69	3	46	i
Cc1cccc(NC(=O)CN2C(=S)NC(C)(C)CC2C)c1 (stereo not given)	1	54*	1.3	4	30	i
CCOC(=O)C(C)Oc1cccc2c(=O)n(CC(=O)Nc3cccc(OC)c3)ccc12 (stereo not given)	-2	-6	-0.23	11	23	i
Brc1ccc(OCCCCCN2CCOCC2)cc1	-2	98*	0.46	5	4	i
CC(C)CC(=O)N1CCN(Cc2ccc3c(c2)OCO3)CC1	-5	-8	0.53	1	11	i
Cn1c(Cc2cccs2)nnc1SCC(=O)N1CCCc2ccccc21	-3	-2	1	4	30	i
Cc1ccc(C2C(C#N)=C(N)N(c3cccnc3)C3=C2C(=O)CCC3)c(C)c1 (stereo not given)	1	4	-1.2	1	12	i
CCOC(=O)N1CCN(C(=O)/C=C/c2c(C)nn(-c3ccc(F)cc3)c2Cl)CC1	0	13	-0.3	3	10	i
COc1ccccc1N(Cc1ccccc1)S(=O)(=O)c1cccc(C(=O)O)c1	2	-6	-0.43	2	-5	i
O=C(CN1CCCc2ccccc21)Nc1ccc(F)cc1[N+](=O)[O-]	-4	-3	0.51	2	74*	i
CCOC(=O)c1c(Nc2ccc(Cl)cc2)sc(/C=C2\C=Nc3ccccc32)c1O	-1	-2	-1.1	2	76*	+
CC(C)CN1C(=O)/C(=C(/C#N)C(=O)NC2CCCCC2)c2ccccc21	5	97*	-0.092	2	92*	i
COc1ccc(-c2csc(N=C(N)N)n2)cc1	0	60*	2.3	3	-10	i
FC(F)(F)c1cccc(NC(=S)NNC(=S)NCc2ccccc2)c1	1	1	0.44	3	0	i
COc1ccccc1-n1c(-c2ccccc2)c[nH]c1=S	1	4	0.68	4	-18	i
CCCCN(CC)C(=O)CSc1nc2c(sc(=S)n2-c2ccc(OCC)cc2)c(=O)[nH]1	-1	-4	-0.81	5	-11	i
O=S(=O)(Nc1nccs1)c1ccc(Cl)cc1	1	-4	0.8	2	17	i
Cc1ccc(NC2=CC(=O)C(=O)c3ccccc32)cc1	·	99*	-0.88	4	12	i
CC1C(=O)NN=C1C(=O)N/N=C/c1cccs1 (stereo not given)	-4	-6	0.15	4	1	i
N#Cc1c(NC(=O)c2cccc(S(=O)(=O)Nc3ccc(C(=O)O)cc3)c2)sc2c1CCCC2	2	·	-0.16	·	-5	·
COc1ccc(N2CCN(C(CNS(=O)(=O)c3cc(F)ccc3F)c3cccnc3)CC2)cc1 (stereo not given)	·	99*	-0.18	1	23	i
Cc1cc2n(n1)C(c1ccc3c(c1)OCO3)Nc1ccccc1-2 (stereo not given)	0	5	-0.41	1	42	i
CCN(CC)CCN1C(=O)c2ccccc2NC1c1ccc(F)cc1 (stereo not given)	1	7	0.17	3	3	i
